ChEMBL document CHEMBL4715843, “NO-releasing STAT3 inhibitors suppress BRAF-mutant melanoma growth” (Eur J Med Chem, 2020)
The source made the active and inactive calls. The rule behind the calls is not given here.

Assays:
[1] = biological target: T1, Signal transducer and activator of transcription 3 (Homo sapiens, UniProt P40763); experiment: Inhibition of STAT3 in human SB-590885-resistant 451Lu cells assessed as reduction in PAX3 expression measured after 12 hrs by Western blot analysis; conditions: dose 10-25 µM
Procedure, shortened: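 451 Lu and MEL 1617 pairs, sensitive and resistant; resistant lines maintained in RPMI with 1 µM PLX4720. Treated with 10 and 25 µM for 12 h versus DMSO. Lysates (60 µg protein, 10% SDS-PAGE) immunoblotted for Ser727- and Tyr705-phospho-STAT3, total STAT3, total PAX3, with actin.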

[2] = biological target: Signal transducer and activator of transcription 3 (Mus musculus) (UniProt P42227); experiment: Inhibition of EGF-induced STAT3 phosphorylation in MEF assessed as reduction in STAT3 nuclear translocation preincubated overnight followed by EGF stimulation and measured after 30 mins by DAPI staining based immunofluorescence assay; conditions: dose 5-50 µM
Procedure, shortened: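 MEF cells (2000/well) were allowed to adhere for 24 h, then held overnight in serum-free medium with inhibitor doses. They were stimulated with full RPMI containing 100 nM EGF for 30 min, then fixed in 4% paraformaldehyde and permeabilized. Cells were immunostained for STAT3 (Alexa Fluor 488) with DAPI nuclear counterstain and nuclear STAT3 was quantified by imaging; three independent experiments.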

451Lu [3] = experiment: Antiproliferative activity against human 451Lu cells measured after 48 hrs by MTS assay; assay type: functional, cell-based
[4] = biological target: T1, Signal transducer and activator of transcription 3; experiment: Inhibition of STAT3 phosphorylation at S727 residues in human NCI-H157 cells at 25 uM after 12 hrs by Western blotting analysis; assay type: cell-based
Procedure, shortened: (§1)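 Cells lysed in M-PER after 12 h drug exposure (overnight per text); 60 µg total protein run on 10% SDS-PAGE, transferred to PVDF, probed overnight at 4 °C with phospho-specific antibodies. Panel lines (U87-MG, MDA-MB-468, MIA PaCa-2, NCI-H157, A549) given 25 µM; A375 given 0, 5, 10, 25 µM. Actin and/or vinculin loading controls.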

MEL1617 [5] = experiment: Antiproliferative activity against human SB-590885-sensitive MEL1617 cells assessed as reduction in cell viability measured after 48 hrs by MTS assay; assay type: functional, cell-based
Procedure, shortened: (§2)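 Melanoma lines were grown in RPMI-1640 with Glutamax at 37 °C and 5% CO2. The resistant 451 Lu-R and MEL 1617-R sublines were maintained with 1 µM PLX4720. Cells were incubated with vehicle or inhibitor over a dose range, and viability was read by MTS assay in triplicate.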

[6] = biological target: Proto-oncogene tyrosine-protein kinase Src (Homo sapiens) (UniProt P12931); experiment: Inhibition of SRC phosphorylation in human MDA-MB-468 cells at 25 uM after 12 hrs by Western blotting analysis; assay type: cell-based; procedure, shortened: as §1
MDA-MB-468 = experiment: Antiproliferative activity against human MDA-MB-468 cells measured after 48 hrs by MTS assay; assay type: functional, cell-based
[7] = biological target: T1, Signal transducer and activator of transcription 3; experiment: Inhibition of STAT3 phosphorylation at S727 residues in human A549 cells at 25 uM after 12 hrs by Western blotting analysis; assay type: cell-based; procedure, shortened: as §1
451Lu [8] = experiment: Induction of apoptosis in human SB-590885-resistant 451Lu cells assessed as increase in cleaved PARP expression measured after 12 hrs by Western blot analysis; assay type: functional
Procedure, shortened: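 Sensitive and resistant 451 Lu cells were exposed to a dose range for 12 h before lysis. PARP, cleaved PARP and caspase-7 were detected by western blot against a vinculin loading control; repeated twice.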

A-375 [9] = experiment: Antiproliferative activity against human A-375 cells measured after 48 hrs by MTS assay; assay type: functional, cell-based
Procedure, shortened: (§3)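 Cells were exposed to a dose range of inhibitor for 48 h, and viability was read by MTS assay in triplicate. GI50 was taken as the concentration giving 50% growth inhibition, averaged from three independent experiments. A375 was cultured in RPMI-1640 with Glutamax. A549 and NCI-H157 were kept in RPMI-1640, and MIA PaCa-2 and U87-MG in DMEM.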

MEL1617 [10] = experiment: Antiproliferative activity against human SB-590885-resistant MEL1617 cells assessed as reduction in cell viability measured after 48 hrs by MTS assay; assay type: functional, cell-based; procedure, shortened: as §2
[11] = biological target: Tyrosine-protein kinase JAK2 (Homo sapiens) (UniProt O60674); experiment: Inhibition of JAK2 phosphorylation in human U-87 MG cells at 25 uM after 12 hrs by Western blotting analysis; assay type: cell-based; procedure, shortened: as §1
451Lu [12] = experiment: Antiproliferative activity against human SB-590885-sensitive 451Lu cells assessed as reduction in cell viability measured after 48 hrs by MTS assay; assay type: functional; procedure, shortened: as §2
[13] = biological target: T1, Signal transducer and activator of transcription 3; experiment: Inhibition of STAT3 phosphorylation at Y705 residues in human MDA-MB-468 cells at 25 uM after 12 hrs by Western blotting analysis; assay type: cell-based; procedure, shortened: as §1
MIA PaCa-2 = experiment: Antiproliferative activity against human MIA PaCa-2 cells measured after 48 hrs by MTS assay; assay type: functional, cell-based; procedure, shortened: as §3
UACC-62 = experiment: Anticancer activity against human UACC-62 cells assessed as cell growth inhibition at 10 uM measured after 48 hrs by SRB assay relative to control; assay type: functional; conditions: read-out: GI
Procedure, shortened: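 NCI 60-cell-line screen. Cells in RPMI with 5% FBS were plated at 5,000–40,000 cells/well by doubling time and preincubated 24 h at 37 °C. Compound was added at a single 10 µM for 48 h, then cells were fixed with cold TCA (10% final) and stained with 0.4% SRB. Absorbance at 515 nm gave percent growth versus untreated control and time-zero cells.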

[14] = biological target: T1, Signal transducer and activator of transcription 3; experiment: Inhibition of STAT3 phosphorylation at Y705 residues in human A549 cells at 25 uM after 12 hrs by Western blotting analysis; assay type: cell-based; procedure, shortened: as §1
[15] = biological target: T1, Signal transducer and activator of transcription 3; experiment: Inhibition of STAT3 phosphorylation at Y705 residues in human MIA PaCa-2 cells at 25 uM after 12 hrs by Western blotting analysis; assay type: cell-based; procedure, shortened: as §1
[16] = biological target: Tyrosine-protein kinase JAK2 (Homo sapiens) (UniProt O60674); experiment: Inhibition of JAK2 phosphorylation in human MDA-MB-468 cells at 25 uM after 12 hrs by Western blotting analysis; assay type: cell-based; procedure, shortened: as §1
A-375 [17] = experiment: Induction of ROS generation in human A-375 cells incubated for 18 hrs by DCFH-DA dye based flow cytometry; assay type: functional, cell-based; conditions: dose 10-25 µM
Procedure, shortened: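 A375 cells (1×10^6) were treated with DMSO, 10 or 25 µM for 18 h in full RPMI, then trypsinized and washed. They were loaded with 10 µM DCFH-DA (final) for 30 min at 37 °C in the dark. DCF fluorescence was read by flow cytometry (488 nm excitation, 535 nm filter).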

[18] = biological target: T1, Signal transducer and activator of transcription 3; experiment: Inhibition of IL-6 induced STAT3 activation in human A-375 cells preincubated for overnight followed by IL-6 addition and measured after 30 mins by Western blot analysis; assay type: cell-based
Procedure, shortened: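 A375 cells were held overnight in serum-free medium with inhibitor doses, then stimulated in full medium with 25 ng/mL IL-6 for 30 min. Lysates were immunoblotted for STAT3 pY705/pS727 and Cyclin D1.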

[19] = biological target: T1, Signal transducer and activator of transcription 3; experiment: Inhibition of STAT3 phosphorylation at S727 residues in human MIA PaCa-2 cells at 25 uM after 12 hrs by Western blotting analysis; assay type: cell-based; procedure, shortened: as §1
[20] = biological target: T1, Signal transducer and activator of transcription 3; experiment: Inhibition of STAT3 phosphorylation at S727 residues in human A-375 cells at 5 to 10 uM after 12 hrs by Western blotting analysis; assay type: cell-based; conditions: dose 5-10 µM; procedure, shortened: as §1
[21] = biological target: Proto-oncogene tyrosine-protein kinase Src (Homo sapiens) (UniProt P12931); experiment: Inhibition of SRC phosphorylation in human MIA PaCa-2 cells at 25 uM after 12 hrs by Western blotting analysis; assay type: cell-based; procedure, shortened: as §1

T1 sequence (P40763 whole entry): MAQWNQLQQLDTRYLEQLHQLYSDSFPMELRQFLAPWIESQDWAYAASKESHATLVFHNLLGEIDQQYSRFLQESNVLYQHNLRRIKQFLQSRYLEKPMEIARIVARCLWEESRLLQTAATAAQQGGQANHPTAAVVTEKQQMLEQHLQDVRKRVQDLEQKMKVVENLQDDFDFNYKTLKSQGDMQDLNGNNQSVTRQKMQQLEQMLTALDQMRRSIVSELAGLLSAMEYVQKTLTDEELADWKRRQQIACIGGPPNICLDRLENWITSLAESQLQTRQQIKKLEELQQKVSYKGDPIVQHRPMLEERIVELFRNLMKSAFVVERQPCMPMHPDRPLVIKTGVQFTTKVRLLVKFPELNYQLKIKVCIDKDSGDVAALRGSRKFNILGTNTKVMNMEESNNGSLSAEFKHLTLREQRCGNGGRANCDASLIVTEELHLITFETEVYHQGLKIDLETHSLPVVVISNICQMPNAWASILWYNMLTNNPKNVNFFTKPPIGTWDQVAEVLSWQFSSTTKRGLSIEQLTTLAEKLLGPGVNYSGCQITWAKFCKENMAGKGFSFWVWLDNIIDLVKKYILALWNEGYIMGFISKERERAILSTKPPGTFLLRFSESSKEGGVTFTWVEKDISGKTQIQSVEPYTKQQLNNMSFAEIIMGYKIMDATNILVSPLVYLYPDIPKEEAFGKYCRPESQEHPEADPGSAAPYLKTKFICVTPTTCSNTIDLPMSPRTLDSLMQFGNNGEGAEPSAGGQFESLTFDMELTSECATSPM
Tyrosine-protein kinase JAK2 (Homo sapiens), sequence (O60674 whole entry): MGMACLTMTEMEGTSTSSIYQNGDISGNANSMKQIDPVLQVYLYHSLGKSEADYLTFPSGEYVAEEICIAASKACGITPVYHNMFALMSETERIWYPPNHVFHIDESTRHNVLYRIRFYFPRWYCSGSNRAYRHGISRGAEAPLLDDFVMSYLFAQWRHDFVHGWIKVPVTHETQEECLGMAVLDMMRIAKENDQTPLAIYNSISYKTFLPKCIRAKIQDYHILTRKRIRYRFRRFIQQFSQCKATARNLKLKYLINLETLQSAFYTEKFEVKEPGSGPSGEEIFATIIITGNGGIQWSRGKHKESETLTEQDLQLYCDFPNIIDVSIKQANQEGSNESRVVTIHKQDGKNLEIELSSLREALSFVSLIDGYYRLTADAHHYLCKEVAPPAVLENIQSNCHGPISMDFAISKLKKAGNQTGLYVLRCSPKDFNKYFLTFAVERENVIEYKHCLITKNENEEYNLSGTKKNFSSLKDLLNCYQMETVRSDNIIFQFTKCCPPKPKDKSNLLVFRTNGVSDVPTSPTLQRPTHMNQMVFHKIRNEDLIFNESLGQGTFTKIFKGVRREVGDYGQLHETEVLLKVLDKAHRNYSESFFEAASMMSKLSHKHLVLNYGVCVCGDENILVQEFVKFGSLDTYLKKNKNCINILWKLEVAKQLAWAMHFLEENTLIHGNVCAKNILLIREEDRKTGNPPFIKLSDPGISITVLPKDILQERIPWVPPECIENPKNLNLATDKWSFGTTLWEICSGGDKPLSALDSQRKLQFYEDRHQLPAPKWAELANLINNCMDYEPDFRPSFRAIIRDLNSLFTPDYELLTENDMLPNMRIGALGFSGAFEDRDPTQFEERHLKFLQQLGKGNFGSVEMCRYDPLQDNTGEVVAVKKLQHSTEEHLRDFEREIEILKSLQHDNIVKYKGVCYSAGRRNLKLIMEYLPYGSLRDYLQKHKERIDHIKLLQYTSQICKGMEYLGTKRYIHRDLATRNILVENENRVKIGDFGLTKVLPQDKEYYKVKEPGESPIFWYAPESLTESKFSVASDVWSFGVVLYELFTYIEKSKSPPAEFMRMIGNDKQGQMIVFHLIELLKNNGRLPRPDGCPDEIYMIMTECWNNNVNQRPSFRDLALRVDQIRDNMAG
Proto-oncogene tyrosine-protein kinase Src (Homo sapiens), sequence (P12931 2-536 limits assumed): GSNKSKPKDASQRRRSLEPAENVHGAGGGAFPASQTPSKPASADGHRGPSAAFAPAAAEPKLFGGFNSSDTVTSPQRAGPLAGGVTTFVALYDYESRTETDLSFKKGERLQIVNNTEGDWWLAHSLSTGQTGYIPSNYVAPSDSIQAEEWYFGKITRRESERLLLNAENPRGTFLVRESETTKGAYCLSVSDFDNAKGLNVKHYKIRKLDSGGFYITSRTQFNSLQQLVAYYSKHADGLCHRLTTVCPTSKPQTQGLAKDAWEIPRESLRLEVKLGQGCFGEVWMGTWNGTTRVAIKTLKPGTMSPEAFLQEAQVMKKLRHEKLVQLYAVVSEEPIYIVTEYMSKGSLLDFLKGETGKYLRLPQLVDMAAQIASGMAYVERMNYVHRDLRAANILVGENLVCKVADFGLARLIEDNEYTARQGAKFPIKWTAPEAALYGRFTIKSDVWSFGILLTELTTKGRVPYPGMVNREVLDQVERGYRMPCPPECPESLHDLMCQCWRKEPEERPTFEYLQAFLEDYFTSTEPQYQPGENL
Signal transducer and activator of transcription 3 (Mus musculus), sequence (P42227 whole entry): as the sequence (P40763 whole entry) above, with E760D counted along it

For C=CCn1c(SCC(=O)Nc2ccc(/C(C)=N\O)cc2)nnc1-c1cc(-c2ccc(Cl)cc2)nc2ccccc12, the inhibition [1] was “Dose-dependent effect” and the inhibition [2] was “Dose-dependent effect”.

With C=CCn1c(SCC(=O)Nc2ccc(/C(C)=N\O)cc2)nnc1-c1cc(-c2ccccc2)nc2ccccc12 the Activity (451Lu [3]) was “Active”, the inhibition [4] was “Active” and the Activity (MEL1617 [5]) was “Dose-dependent effect”. For the same molecule, the inhibition [6] was “inactive”, the Activity (MDA-MB-468) was “Active” and the inhibition [7] was “Active”. The inhibition [1] was “Dose-dependent effect”, the Activity (451Lu [8]) was “Dose-dependent effect” and the Activity (A-375 [9]) was “Active”. The Activity (MEL1617 [10]) was “Dose-dependent effect”, the inhibition [11] was “inactive” and the Activity (451Lu [12]) was “Dose-dependent effect”. For the same molecule, the inhibition [13] was “Active”, the Activity (MIA PaCa-2) was “Active” and the inhibition of growth at 10 µM (UACC-62) was 76%. For the same molecule, the inhibition [14] was “Active”, the inhibition [15] was “Active” and the inhibition [16] was “inactive”. The Activity (A-375 [17]) was “Dose-dependent effect”, the inhibition [18] was “Dose-dependent effect” and the inhibition [19] was “Active”. The inhibition [20] was “Active” and the inhibition [21] was “inactive”.
